Consider 19 compounds from ChEMBL document CHEMBL1125277, “Novel cerebroprotective agents with central nervous system stimulating activity. 1. Synthesis and pharmacology of 1-amino-7-hydroxyindan derivatives” (1991).

In the first assay the test system is Mus musculus. Description: Time of recovery of righting reflux (RRT) in seconds was measured after administration of 200 mg/kg perorally in mice for the promotional effect on recovery from coma. To be noted: route oral. The format is functional. A digest of the protocol:
(§1)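 Male ICR mice (20–30 g) were dosed orally 1 h before concussion was induced, and saline-dosed mice served as controls. Times to recovery of righting reflex and of spontaneous movement were recorded in seconds. Brains were examined post mortem, and mice with contused brain wounds were excluded. Statistics used the Wilcoxon sum test.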
Consider `CN(C)CCOC(=O)COc1ccc(Cl)cc1` [MECLOFENOXATE], for which the RRT turned out to be 53.8 s.

A further assay has as its system Mus musculus. Briefly: Time of recovery of righting reflux (RRT) in seconds was measured after administration of 2.5 mg/kg intravenously in mice for the promotional effect on recovery from coma. To be noted: route intravenous. The format is functional. In outline:
(§2)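 This is the concussion-induced coma model in male ICR mice (20–30 g), with saline-treated controls. Righting-reflex and spontaneous-movement recovery times were recorded in seconds. Animals with contused brain wounds at post-mortem were excluded. Groups were compared by Wilcoxon sum test.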
`NC(=O)[C@@H]1CCCN1C(=O)[C@H](Cc1c[nH]cn1)NC(=O)[C@@H]1CCC(=O)N1` [PROTIRELIN]: the RRT turned out to be 40.8 s.

A further assay deals with Mus musculus. Briefly: Time of recovery of righting reflux (RRT) in seconds was measured after administration of 40 mg/kg intraperitoneally in mice for the promotional effect on recovery from coma. The format is functional. To be noted: route intraperitoneal. In outline:
(§3)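 Male ICR mice (20–30 g); concussion-induced coma model of head injury. Control mice received the same amount of physiological saline. Brains examined post mortem and mice with contused wounds excluded. Recovery times in seconds (righting reflex or spontaneous movement) expressed as % of control; Wilcoxon sum test.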
The compound `CCCC(C)C1(CC)C(=O)N=C([O-])NC1=O.[Na+]` (stereo unspecified) [PENTOBARBITAL SODIUM] gave an RRT of 494 s.

In another assay the test system is Mus musculus. Briefly: Time of recovery of spontaneous movement (SMT) in seconds was measured after administration of 2.5 mg/kg intravenously in mice for the promotional effect on recovery from coma. The format is functional. Particulars: route intravenous. A digest of the protocol: as §2
On to `NC(=O)[C@@H]1CCCN1C(=O)[C@H](Cc1c[nH]cn1)NC(=O)[C@@H]1CCC(=O)N1` [PROTIRELIN], for which the SMT is listed as 40.9 s.

The next assay relates to Mus musculus. Briefly: Time of recovery of spontaneous movement (SMT) in seconds was measured after administration of 200 mg/kg perorally in mice for the promotional effect on recovery from coma. To be noted: route oral. The format is functional. A digest of the protocol:
as §1
Compound `CN(C)CCOC(=O)COc1ccc(Cl)cc1` [MECLOFENOXATE] came in with an SMT of 63.8 s.

In another assay the test system is Mus musculus. Description: Antihypoxic effect by the survival time (SVT) in mice at a dose of 30 mg/kg administered subcutaneously in mice. The format is functional. Set-up: unit: % of control. Particulars: route subcutaneous. A digest of the protocol:
(§4)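 Male ICR mice (20–30 g), groups of 10, dosed 0.25 h (iv, sc or ip) or 1 h (oral) before test. Mice placed in desiccator evacuated to 210 mmHg. Survival time measured from pump start to cessation of respiration, capped at 900 s. Activity expressed as % of control survival time; Wilcoxon sum test.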
In turn, `Cl.NC1CCc2c(Cl)cc(Cl)c(O)c21` (stereo unspecified) displayed an SVT of 65.8.
Compound `Cc1cc(C)c2c(c1O)C(N)CC2.Cl` (stereo unspecified) yielded an SVT of 303.4.
Turning to `CC(=O)Nc1cc(C)c2c(c1O)C(N)CC2.Cl` (stereo unspecified), the SVT is 46.8.
Still for that read-out and setting: the result for `Cc1ccc(O)c2c1CCC2N.Cl` (stereo unspecified) reads 157.8; that for `Cc1cc(Br)c(O)c2c1CCC2N.Cl` (stereo unspecified), 308.
For `CCCc1cc(C)c2c(c1O)C(N)CC2.Cl` (stereo unspecified), the SVT stood at 244.6.
`Cc1cc(I)c(O)c2c1CCC2N.Cl` (stereo unspecified) had an SVT of 184.6.
The compound `CCCc1ccc2c(c1O)C(N)CC2.Cl` (stereo unspecified) yielded an SVT of 138.
For the compound `Cc1cc([N+](=O)[O-])c(O)c2c1CCC2N.Cl` (stereo unspecified), the SVT came to 189.7.
On the same count and under the same terms, to `Cc1cc(CN)c(O)c2c1CCC2N.Cl` (stereo unspecified) belongs 74.3.
The compound `CCCc1cc(CC)c2c(c1O)C(N)CC2.Cl` (stereo unspecified) yielded an SVT of 194.3.
Turning to `Cc1cc(C)c2c(c1O)C(N)C(C)(C)C2.Cl` (stereo unspecified), the SVT is recorded as 298.1.
`Cc1cc(CC(C)C)c(O)c2c1CCC2N.Cl` (stereo unspecified): the SVT is 281.4.
Same read-out and setting: to `CCC(C)c1cc(C)c2c(c1O)C(N)CC2.Cl` (stereo unspecified) belongs 276.5.
The compound `CNC1CCc2c(C)cc(C)c(O)c21.Cl` (stereo unspecified) showed an SVT of 177.5.

Another assay has as its system Mus musculus. Briefly: Time of recovery of spontaneous movement (SMT) in seconds was measured after administration of 40 mg/kg intraperitoneally in mice for the promotional effect on recovery from coma. The format is functional. Particulars: route intraperitoneal. A digest of the protocol: as §3
Consider `CCCC(C)C1(CC)C(=O)N=C([O-])NC1=O.[Na+]` (stereo unspecified) [PENTOBARBITAL SODIUM], for which the SMT amounted to 283 s.

The subject of a further assay is Mus musculus. Description: Antihypoxic effect by the survival time (SVT) in mice at a dose of 100 mg/kg administered intraperitoneally in mice. The format is functional.
Details: not given
A digest of the protocol: as §4
As to VITAMIN E, the SVT amounted to 96.7.

The subject of the next assay is Mus musculus. Description: Antihypoxic effect by the survival time (SVT) in mice at a dose of 40 mg/kg administered intraperitoneally in mice. The format is functional. To be noted: route intraperitoneal. A digest of the protocol:
as §4
Take `CCCC(C)C1(CC)C(=O)N=C([O-])NC1=O.[Na+]` (stereo unspecified) [PENTOBARBITAL SODIUM]: the SVT was found to be 306.7.

The subject of another assay is Mus musculus. Description: Time of recovery of spontaneous movement (SMT) in seconds was measured after administration of 100 mg/kg orally in mice for the promotional effect on recovery from coma. The format is functional.
Details: not given
In outline: as §1
As to VITAMIN E, the SMT is 83.5 s.

Still in this assay, the particulars now being: route oral.
In the case of `Cc1cc(C)c2c(c1O)C(N)CC2.Cl` (stereo unspecified), the SMT came out at 61.4 s.
The same measure, in the same setting: to `Cc1ccc(O)c2c1CCC2N.Cl` (stereo unspecified) belongs 42.6 s; to `Cc1cc(Br)c(O)c2c1CCC2N.Cl` (stereo unspecified), 83.4 s.
For the compound `Cc1cc(I)c(O)c2c1CCC2N.Cl` (stereo unspecified), the SMT worked out at 92.3 s.
`CCCc1ccc2c(c1O)C(N)CC2.Cl` (stereo unspecified) registered an SMT of 79.5 s.
For `Cc1cc(CN)c(O)c2c1CCC2N.Cl` (stereo unspecified), the SMT is on record as 79.3 s.
`CCCc1cc(CC)c2c(c1O)C(N)CC2.Cl` (stereo unspecified) gave an SMT of 116.3 s.
Still for that read-out and setting: to `Cc1cc(C)c2c(c1O)C(N)C(C)(C)C2.Cl` (stereo unspecified) belongs 53.9 s; to `Cc1cc(CC(C)C)c(O)c2c1CCC2N.Cl` (stereo unspecified), 76.1 s; to `CCC(C)c1cc(C)c2c(c1O)C(N)CC2.Cl` (stereo unspecified), 23.3 s.
As for `CNC1CCc2c(C)cc(C)c(O)c21.Cl` (stereo unspecified), the SMT was determined as 55.8 s.

In the next assay the test system is Mus musculus. Briefly: Antihypoxic effect by the survival time (SVT) in mice at a dose of 3 mg/kg administered intravenously in mice. The format is functional. Particulars: route intravenous. A digest of the protocol:
as §4
In turn, `CN(C)CCOC(=O)COc1ccc(Cl)cc1` [MECLOFENOXATE] displayed an SVT of 133.
In turn, `NC(=O)[C@@H]1CCCN1C(=O)[C@H](Cc1c[nH]cn1)NC(=O)[C@@H]1CCC(=O)N1` [PROTIRELIN] displayed an SVT of 43.4.

The test system of a further assay is Mus musculus. Description: Antihypoxic effect tested by the survival time (SVT) in mice at a dose of 100 mg/kg. Also noted: unit: % of control. The format is functional.
Details: not given
In outline: as §4
Compound `Cc1cc(C)c2c(c1O)C(N)CC2.Cl` (stereo unspecified) registered an SVT of 255.7.
For the compound `Cc1ccc(O)c2c1CCC2N.Cl` (stereo unspecified), the SVT came out at 98.4.
For the compound `Cc1cc(Br)c(O)c2c1CCC2N.Cl` (stereo unspecified), the SVT is 130.1.
With `CCCc1cc(C)c2c(c1O)C(N)CC2.Cl` (stereo unspecified), the SVT was 205.3.
On the same count and under the same terms, to VITAMIN E belongs 178; to `CCCc1ccc2c(c1O)C(N)CC2.Cl` (stereo unspecified), 158.
Still for that read-out and setting: the result for `Cc1cc(CN)c(O)c2c1CCC2N.Cl` (stereo unspecified) reads 110.2; that for `CCCc1cc(CC)c2c(c1O)C(N)CC2.Cl` (stereo unspecified), 206.8; that for `Cc1cc(C)c2c(c1O)C(N)C(C)(C)C2.Cl` (stereo unspecified), 288.
`CN(C)CCOC(=O)COc1ccc(Cl)cc1` [MECLOFENOXATE] came in with an SVT of 106.
On the same count and under the same terms, to `Cc1cc(CC(C)C)c(O)c2c1CCC2N.Cl` (stereo unspecified) belongs 149.9.
On the same count and under the same terms, the result for `CCC(C)c1cc(C)c2c(c1O)C(N)CC2.Cl` (stereo unspecified) reads 234.8.

A further assay deals with Mus musculus. Briefly: Time of recovery of righting reflux (RRT) in seconds was measured after administration of 100 mg/kg orally in mice for the promotional effect on recovery from coma. The format is functional.
Details: not given
In outline:
as §1
With VITAMIN E, the RRT is 92.2 s.

Staying with this assay, now noted: route oral.
`Cc1cc(C)c2c(c1O)C(N)CC2.Cl` (stereo unspecified): the RRT is given as 51.4 s.
Take `Cc1ccc(O)c2c1CCC2N.Cl` (stereo unspecified): the RRT worked out at 40.1 s.
`Cc1cc(Br)c(O)c2c1CCC2N.Cl` (stereo unspecified) came in with an RRT of 81.5 s.
With `Cc1cc(I)c(O)c2c1CCC2N.Cl` (stereo unspecified), the RRT turned out to be 81.1 s.
Same read-out and setting: to `CCCc1ccc2c(c1O)C(N)CC2.Cl` (stereo unspecified) belongs 70.5 s.
In the case of `Cc1cc(CN)c(O)c2c1CCC2N.Cl` (stereo unspecified), the RRT worked out at 69.9 s.
In turn, `CCCc1cc(CC)c2c(c1O)C(N)CC2.Cl` (stereo unspecified) returned an RRT of 94.4 s.
Still for that read-out and setting: the result for `Cc1cc(C)c2c(c1O)C(N)C(C)(C)C2.Cl` (stereo unspecified) reads 37.2 s; that for `Cc1cc(CC(C)C)c(O)c2c1CCC2N.Cl` (stereo unspecified), 59.3 s.
`CCC(C)c1cc(C)c2c(c1O)C(N)CC2.Cl` (stereo unspecified) came in with an RRT of 18.9 s.
As for `CNC1CCc2c(C)cc(C)c(O)c21.Cl` (stereo unspecified), the RRT is on record as 57.9 s.
